Laboratory results as given in ChEMBL document CHEMBL1142668, “Synthesis and biological evaluation of neutral and zwitterionic 3-carboranyl thymidine analogues for boron neutron capture therapy” (J Med Chem, 2005).

Columns and labels:
L929 = test: Mean phosphorylation rate of 10 uM compound by recombinant human thymidine kinase 1 (cytosolic) expressing wild type L929 tumor cells; type: functional
Procedure, shortened: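 Purified recombinant human TK1 (50 ng) with 10 µM substrate, final DMSO 1%, 100 µM ATP spiked with 0.03 µM [γ-32P]-ATP, in 50 mM Tris-HCl pH 7.6, 5 mM MgCl2, 125 mM KCl, 10 mM DTT, 0.5 mg/mL BSA. Run at 37 °C for 20 min, then 95 °C for 2 min. Products separated by PEI-cellulose TLC and read by phosphorimager. Rate expressed relative to thymidine, using one enzyme batch.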

[1] = Mean retention time in reversed phase HPLC (RP-18); type: ADME

Compound	Phosphorylation rate (L929; Mus musculus)	Retention time [1]	Phosphorylation rate (L929)
3-[4-(7-Ammonium-nido-m-carboran-1-yl)butan-1-yl]-thymidine	63.8%		
Cc1cn([C@H]2C[C@H](O)[C@@H](CO)O2)c(=O)[nH]c1=O [DOXRIBTIMINE]		8.72 min	100%
3-[2-(7-Ammonium-nido-m-carboran-1-yl)ethoxyethyl]-thymidine	75.1%		
C#CCn1c(=O)c(C)cn([C@H]2CC(O)[C@@H](CO)O2)c1=O (single isomer, unassigned)		11.79 min	102%
3-[3-(7-Ammonium-nido-m-carboran-1-yl)propan-1-yl]-thymidine	64.6%		
3-[4-(7-Amino-closo-m-carboran-1-yl)butan-1-yl]thymidine	58%		
3-[2-(7-Ammonium-nido-m-carboran-1-yl)ethan-1-yl]-thymidine	89.4%		
Cc1cn([C@H]2C[C@H](N=[N+]=[N-])[C@@H](CO)O2)c(=O)[nH]c1=O [ZIDOVUDINE]		12.22 min	52%
3-[5-(7-Amino-closo-m-carboran-1-yl)hexan-1-yl]thymidine	14.2%		
3-[(closo-o-Caboran-1-yl)methyl]thymidine	9.6%		
3-[5-(7-Ammonium-nido-m-carboran-1-yl)pentan-1-yl]thymidine	50.7%		
3-[6-(7-Ammonium-nido-m-carboran-1-yl)hexan-1-yl]-thymidine	45.4%		
3-[2-(7-Amino-closo-m-carboran-1-yl)-ethan-1-yl]thymidine	71.9%		
3-[5-(7-Amino-closo-m-carboran-1-yl)pentan-1-yl]thymidine	45.1%		
3-[3-(7-Amino-closo-m-carboran-1-yl)propan-1-yl]thymidine	58.2%		
3-[2-(7-Amino-closo-m-carboran-1-yl)ethoxyethyl]thymidine	48.4%		
N5-20H	41%		
